Results from publication PMC11734723 (Science Advances, 2025).

Experiments:
[1] = molecular target: T1, TRPC4 (Mus musculus, UniProt Q9QUQ5); assay: Carbachol-induced Sr2+ entry in TRPC4-overexpressing HEK293 cells; type: cell-based; settings: read-out: IC50 of Cch-induced Sr2+ entry; Cch 100 nM, Sr2+ 3 mM
T1 sequence (Q9QUQ5 1-890 isoform Q9QUQ5-2): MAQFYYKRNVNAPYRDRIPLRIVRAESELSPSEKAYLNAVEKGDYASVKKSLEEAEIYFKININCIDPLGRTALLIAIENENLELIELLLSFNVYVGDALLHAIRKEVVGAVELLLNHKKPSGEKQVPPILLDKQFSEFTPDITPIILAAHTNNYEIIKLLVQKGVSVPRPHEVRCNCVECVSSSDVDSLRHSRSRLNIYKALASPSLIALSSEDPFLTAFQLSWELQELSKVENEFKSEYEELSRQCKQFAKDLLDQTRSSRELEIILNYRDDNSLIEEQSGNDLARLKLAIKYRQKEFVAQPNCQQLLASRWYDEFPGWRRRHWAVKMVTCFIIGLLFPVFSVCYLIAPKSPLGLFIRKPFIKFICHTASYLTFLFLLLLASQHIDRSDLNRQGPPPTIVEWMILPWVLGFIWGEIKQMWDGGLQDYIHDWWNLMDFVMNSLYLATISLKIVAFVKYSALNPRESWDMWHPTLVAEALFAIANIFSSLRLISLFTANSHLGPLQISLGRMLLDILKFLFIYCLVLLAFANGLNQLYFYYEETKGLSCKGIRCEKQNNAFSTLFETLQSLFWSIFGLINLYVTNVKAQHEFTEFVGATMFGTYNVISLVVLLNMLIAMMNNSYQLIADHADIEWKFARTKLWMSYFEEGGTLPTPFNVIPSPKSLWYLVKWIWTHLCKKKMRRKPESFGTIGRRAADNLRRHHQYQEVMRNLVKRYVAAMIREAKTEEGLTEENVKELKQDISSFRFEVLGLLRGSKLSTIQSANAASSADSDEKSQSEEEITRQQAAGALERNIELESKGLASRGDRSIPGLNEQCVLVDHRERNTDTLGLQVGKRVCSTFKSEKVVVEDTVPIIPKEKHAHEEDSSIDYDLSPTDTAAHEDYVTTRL
How it was run: (§1)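 HEK293 cells were electroporated with GFP-tagged TRPC4, TRPC5 or TRPC7, plated after 24 h and cultured 48 h under selection; only high-GFP cells were analysed. Coverslip cells were loaded with Fura2 (2 µM) and treated with carbachol (100 nM) plus test compound (0 to 100 µM). Entry was measured after adding Sr²⁺ (3 mM), read as the 340/380 ratio; n = 3 to 5.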

[2] = molecular target: T2, TRPC5 (Homo sapiens, UniProt Q9UL62); assay: Carbachol-induced Sr2+ entry in TRPC5-overexpressing HEK293 cells; type: cell-based; settings: read-out: IC50 of Cch-induced Sr2+ entry; Cch 100 nM, Sr2+ 3 mM
T2 sequence (Q9UL62 1-973): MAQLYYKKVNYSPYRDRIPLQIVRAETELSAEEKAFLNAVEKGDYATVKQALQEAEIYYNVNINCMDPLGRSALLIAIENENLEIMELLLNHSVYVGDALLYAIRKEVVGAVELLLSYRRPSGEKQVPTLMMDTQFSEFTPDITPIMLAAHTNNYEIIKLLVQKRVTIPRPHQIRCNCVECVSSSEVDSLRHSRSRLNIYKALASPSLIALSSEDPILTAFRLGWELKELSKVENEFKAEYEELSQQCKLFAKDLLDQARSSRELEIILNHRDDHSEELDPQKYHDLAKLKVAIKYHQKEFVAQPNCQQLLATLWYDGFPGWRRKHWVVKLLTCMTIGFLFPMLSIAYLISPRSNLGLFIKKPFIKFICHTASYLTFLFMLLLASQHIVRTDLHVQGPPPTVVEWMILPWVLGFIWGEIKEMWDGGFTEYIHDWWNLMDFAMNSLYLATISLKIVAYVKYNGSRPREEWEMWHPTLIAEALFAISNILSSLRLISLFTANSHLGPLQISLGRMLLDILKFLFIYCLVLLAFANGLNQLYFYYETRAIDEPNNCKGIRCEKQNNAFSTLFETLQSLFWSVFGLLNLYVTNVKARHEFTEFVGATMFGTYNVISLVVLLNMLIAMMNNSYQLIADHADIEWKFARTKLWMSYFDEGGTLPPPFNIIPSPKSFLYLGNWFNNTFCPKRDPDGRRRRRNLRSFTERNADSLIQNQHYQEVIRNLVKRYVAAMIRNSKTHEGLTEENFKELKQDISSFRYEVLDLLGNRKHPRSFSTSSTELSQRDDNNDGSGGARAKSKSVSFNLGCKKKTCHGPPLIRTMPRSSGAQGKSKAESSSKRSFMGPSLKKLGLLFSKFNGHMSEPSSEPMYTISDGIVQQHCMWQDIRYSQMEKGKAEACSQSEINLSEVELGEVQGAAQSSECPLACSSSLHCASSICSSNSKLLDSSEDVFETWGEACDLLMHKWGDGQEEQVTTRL
How it was run: as §1

[3] = preclinical testing in mice; cited from earlier work

IC50 [1]: 172 nM | IC50 [2]: 11.5 nM
Compound: CCC(=O)N(C)c1ccc(Cl)c(Cl)c1 [ELP-004]
genotoxic or off-target toxicities [3]: without inducing genotoxic or extensive off-target toxicities
